Measurements as given in ChEMBL document CHEMBL6083194, “Discovery and evaluation of 3-(2-isocyanobenzyl)-1H-indole derivatives as potential quorum sensing inhibitors for the control of Pseudomonas aeruginosa infections in vitro” (RSC Med Chem, 2024).
Active and inactive are the calls of the source. The rule behind the calls is not given here.

What was measured:
Pseudomonas aeruginosa [1] = assay: Downregulation of sdhB gene expression in Pseudomonas aeruginosa PAO1 assessed as fold decrease at 25 ug/ml by RT-qPCR analysis; assay type: functional; conditions: dose 25 µg/ml
Pseudomonas aeruginosa [2] = assay: Downregulation of pqsR gene expression in Pseudomonas aeruginosa PAO1 assessed as fold decrease at 25 ug/ml by RT-qPCR analysis; assay type: functional; conditions: dose 25 µg/ml
Pseudomonas aeruginosa [3] = assay: Downregulation of rhlR gene expression in Pseudomonas aeruginosa PAO1 assessed as fold decrease at 25 ug/ml by RT-qPCR analysis; assay type: functional; conditions: dose 25 µg/ml
Pseudomonas aeruginosa [4] = assay: Downregulation of lasI gene expression in Pseudomonas aeruginosa PAO1 assessed as fold decrease at 25 ug/ml by RT-qPCR analysis; assay type: functional; conditions: dose 25 µg/ml
Pseudomonas aeruginosa [5] = assay: Inhibition of biofilm formation in Pseudomonas aeruginosa PAO1 incubated for 24 hrs crystal violet staining based SEM assay; assay type: functional, organism-based
Pseudomonas aeruginosa [6] = assay: Inhibition of pyocyanin production in Pseudomonas aeruginosa PAO1 at 1/2 time MIC incubated for 18 hrs; assay type: functional
In short: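 Overnight PAO1 in LB diluted to OD600 = 0.05, subcultured 5–7 h to mid-log, rediluted to OD600 = 0.05. 5 mL with compound grown 18 h at 37 °C, 200 rpm. Supernatant extracted with 3 mL chloroform, back-extracted into 0.2 M HCl, absorbance at 520 nm.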

Pseudomonas aeruginosa [7] = assay: Antibacterial activity against Pseudomonas aeruginosa PAO1 assessed as bacterial growth inhibition at 6.25 to 25 ug/ml by serial dilution method; assay type: functional, organism-based; conditions: dose 6.25-25 µg/ml
In short: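 PAO1 in LB, 37 °C. MIC by CLSI 2-fold serial dilution in Mueller–Hinton broth, inoculum 1–5 × 10^5 CFU mL−1, DMSO stocks. Growth curves: overnight culture diluted to OD600 = 0.05, subcultured to mid-log, rediluted to OD600 = 0.05, 3 mL with compound; OD620 read at 1, 3, 5, 7, 9, 11 and 24 h at 37 °C; DMSO negative control.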

[8] = Inhibition of quorum sensing system in Pseudomonas aeruginosa PAO1 assessed as reduction in C4-HSL level at 6.25 to 25 ug/ml incubated for 24 hrs by LC-MS/MS method; conditions: dose 6.25-25 µg/ml
[9] = Inhibition of quorum sensing system in Pseudomonas aeruginosa PAO1 assessed as reduction in 3-oxo-C12-HSL level at 6.25 to 25 ug/ml incubated for 24 hrs by LC-MS/MS method; conditions: dose 6.25-25 µg/ml
[10] = Inhibition of quorum sensing system in Pseudomonas aeruginosa PAO1 assessed as reduction in 3-oxo-C12-HSL level at 25 ug/ml incubated for 24 hrs by LC-MS/MS method; conditions: dose 25.0 µg/ml
Pseudomonas aeruginosa [11] = assay: Inhibition of biofilm formation in Pseudomonas aeruginosa PAO1 at 12.5 ug/ml incubated for 24 hrs crystal violet staining based assay; assay type: functional
In short: (§1)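 PAO1 grown statically for 24 h in LB ± compound in 24-well plates. Planktonic cells removed; attached cells stained with 0.05% crystal violet, rinsed, dissolved in 95% ethanol, read at OD570. DMSO negative, resveratrol positive control; SD from three independent experiments.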

Pseudomonas aeruginosa [12] = assay: Inhibition of biofilm formation in Pseudomonas aeruginosa PAO1 at 25 ug/ml incubated for 24 hrs crystal violet staining based assay; assay type: functional; in short: as §1
Pseudomonas aeruginosa [13] = assay: Anti-virulence effect in Pseudomonas aeruginosa PAO1 assessed as decrease in protease level at 25 ug/ml; assay type: functional; design: scale not given: the % may be the effect or the level left; conditions: dose 25 µg/ml
In short: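 Overnight PAO1 culture diluted 1:100 into LB with compound (6.25–25 μg mL−1), grown at 37 °C and 180 rpm; DMSO and RSV (25 μg mL−1) as controls. Culture supernatant mixed with 2% azocasein in 1 M Tris–HCl pH 8.0 for 15 min at 37 °C. Reaction stopped with 10% TCA, centrifuged, NaOH added, read at OD440.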

Pseudomonas aeruginosa [14] = assay: Anti-virulence effect in Pseudomonas aeruginosa PAO1 assessed as inhibition of pyocyanin production at 6.25 ug/ml; assay type: functional; design: scale not given: the % may be the effect or the level left; conditions: dose 6.25 µg/ml
In short: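 Overnight PAO1 culture in LB at 37 °C, diluted to OD600 0.05 and subcultured 5–7 h to mid-log phase, then re-diluted to OD600 0.05. Grown 18 h at 37 °C and 200 rpm with compound (6.25, 12.5, 25 μg mL−1) or DMSO. Supernatant extracted into chloroform, back-extracted into 0.2 M HCl, read at 520 nm.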

Pseudomonas aeruginosa [15] = assay: Downregulation of PA5439 gene expression in Pseudomonas aeruginosa PAO1 assessed as fold decrease at 25 ug/ml by RT-qPCR analysis; assay type: functional; conditions: dose 25 µg/ml

Cc1cccc(C#N)c1Cc1c[nH]c2ccccc12
fold change (FC) (Pseudomonas aeruginosa [1]): 2.87 | fold change (FC) (Pseudomonas aeruginosa [2]): 7.41 | fold change (FC) (Pseudomonas aeruginosa [3]): 9.71 | fold change (FC) (Pseudomonas aeruginosa [4]): 5 | inhibition (Pseudomonas aeruginosa [5]): Dose-dependent-effect | inhibition (INH) (Pseudomonas aeruginosa [6]): 64% | Activity (Pseudomonas aeruginosa [7]): inactive | inhibition [8]: Active | inhibition [9]: Active | inhibition [10]: 60% | inhibition at 12.5 µg/mL (Pseudomonas aeruginosa [11]): 53% | inhibition at 25 µg/mL (Pseudomonas aeruginosa [12]): 70% | Activity (Pseudomonas aeruginosa [13]): 51% | Activity (Pseudomonas aeruginosa [14]): 41% | fold change (FC) (Pseudomonas aeruginosa [15]): 10.87
